Assays:
[1] = test system: Brassica rapa subsp. oleifera; test: Inhibition of Brassica rapa subsp. oleifera root growth at 10 mg/L; assay type: functional
[2] = test system: Brassica rapa subsp. oleifera; test: Inhibition of Brassica rapa subsp. oleifera at 100 mg/L; assay type: functional
How it was run: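 Rape (Brassica campestris L.) root growth assay, per the group's earlier published method; compound tested at 100 mg L-1; read-out is root length inhibition (%); monosulfuron used as reference herbicide.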

[3] = target: T1, Acetolactate synthase, chloroplastic (Arabidopsis thaliana) (UniProt P17597); test: Inhibition of Arabidopsis thaliana AHAS at 100 mg/L colorimetric assay
T1 sequence (whole entry): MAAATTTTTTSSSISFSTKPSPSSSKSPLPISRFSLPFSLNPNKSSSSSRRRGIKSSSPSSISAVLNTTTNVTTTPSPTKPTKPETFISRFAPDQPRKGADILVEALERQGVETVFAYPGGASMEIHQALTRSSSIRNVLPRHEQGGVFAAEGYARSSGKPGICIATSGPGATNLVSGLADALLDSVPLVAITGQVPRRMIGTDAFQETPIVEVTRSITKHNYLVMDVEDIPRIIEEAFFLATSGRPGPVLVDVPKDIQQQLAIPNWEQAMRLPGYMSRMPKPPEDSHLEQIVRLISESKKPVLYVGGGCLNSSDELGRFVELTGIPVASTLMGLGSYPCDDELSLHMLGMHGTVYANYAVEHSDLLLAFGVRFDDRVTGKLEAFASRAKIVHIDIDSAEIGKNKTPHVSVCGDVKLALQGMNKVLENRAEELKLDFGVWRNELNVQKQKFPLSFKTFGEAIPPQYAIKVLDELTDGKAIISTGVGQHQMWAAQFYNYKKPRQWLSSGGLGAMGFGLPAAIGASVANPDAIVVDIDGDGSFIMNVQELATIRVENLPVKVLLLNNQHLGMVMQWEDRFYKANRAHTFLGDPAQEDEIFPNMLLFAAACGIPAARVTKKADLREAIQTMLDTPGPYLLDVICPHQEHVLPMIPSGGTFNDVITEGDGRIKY
How it was run: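 Expressed and purified A. thaliana AHAS tested at a single concentration of 100 mg L-1. Enzyme activity was read by a colorimetric method described earlier, and the result is given as percent inhibition of AtAHAS activity.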

Compound	inhibition at 10 µg/mL [1]	inhibition at 100 µg/mL [2]	inhibition [3]
O=C1Nc2ccc(C(F)(F)F)cc2C1=O	27%	93%	60%
Cc1cc(Cl)cc2c1NC(=O)C2=O	10%	65%	65%
CN1C(=O)C(=O)c2cc([N+](=O)[O-])ccc21	2%	33%	25%
Cc1ccc2c(c1)C(=O)C(=O)N2	13%	80%	50%
Cc1ccc2c(c1)C(=O)C(=O)N2C	14%	26%	75%
O=C1Nc2ccc([N+](=O)[O-])cc2C1=O [5-NITROISATIN]	7%	82%	60%
Cc1nc(C)c(C(=O)N/N=C2\C(=O)Nc3ccccc32)s1	0%	21%	30%
COc1ccc2c(c1)C(=O)C(=O)N2 [5-METHOXYISATIN]	20%	30%	60%
O=C1Nc2c(I)cccc2/C1=N/NC(=O)c1ccccc1O	0%	25%	95%
O=C1Nc2ccc(F)cc2C1=O [5-FLUOROISATIN]	52%	88%	65%
O=C1Nc2ccc(S(=O)(=O)O)cc2C1=O	4%	18%	10%
O=C(N/N=C1\C(=O)N(Cc2ccc(Cl)cc2Cl)c2ccccc21)c1ccccc1	0%	6%	50%
O=C1Nc2c(I)cccc2/C1=N/NC(=O)c1cccc(F)c1	51%	81%	75%
CN1C(=O)C(=O)c2ccccc21	7%	24%	50%
CN1C(=O)C(=O)c2cc(Cl)ccc21	20%	53%	60%
O=C1Nc2c(Br)cccc2/C1=N/NC(=O)c1cccc(F)c1	0%	16%	60%
O=C1Nc2ccccc2/C1=N/Nc1ncccc1Cl	0%	19%	70%

Compound	inhibition at 10 µg/mL [1]	inhibition at 100 µg/mL [2]	inhibition [3]
N#Cc1ccc(CN2C(=O)/C(=N\NC(=O)c3ccccc3)c3ccccc32)cc1	2%	48%	20%
CN1C(=O)C(=O)c2cc(I)ccc21	13%	27%	60%
O=C1Nc2ccccc2C1=O [ISATIN]	24%	52%	70%
O=C(N/N=C1\C(=O)N(Cc2ccc(F)cc2)c2ccccc21)c1ccccc1	0%	15%	80%
O=C1Nc2ccc(Cl)cc2C1=O	28%	95%	55%
O=C1Nc2ccc(I)cc2C1=O [5-IODOISATIN]	31%	92%	70%
Cc1cc(C)n(CC(=O)N/N=C2\C(=O)Nc3ccccc32)n1	0%	27%	35%
O=C1Nc2c(Cl)cccc2C1=O	51%	83%	70%
CN1C(=O)C(=O)c2cccc(Cl)c21	31%	59%	80%
CC(C)(C)c1ccc(CN2C(=O)/C(=N\NC(=O)c3ccccc3)c3ccccc32)cc1	0%	15%	60%
Cc1ccccc1CN1C(=O)/C(=N\NC(=O)c2ccccc2)c2ccccc21	0%	0%	50%
Cc1ccnc(NC(=O)NS(=O)(=O)c2ccccc2C(=O)O)n1 [MONOSULFURON]	64%	78%	90%
O=C(N/N=C1\C(=O)N(Cc2cccc(F)c2)c2ccccc21)c1ccccc1	0%	40%	95%
CN1C(=O)C(=O)c2cc(F)ccc21	19%	59%	60%
O=C1Nc2c(Br)cccc2/C1=N/NC(=O)c1ccccc1F	14%	39%	95%
O=C1Nc2ccccc2/C1=N/O	0%	55%	45%

— ChEMBL document CHEMBL3045582, “Chemical synthesis, in vitro acetohydroxyacid synthase (AHAS) inhibition, herbicidal activity, and computational studies of isatin derivatives” (2011)
